High-throughput results as filed in PubChem BioAssay.
This is a sample that favours compounds with a hit; in the whole collection about 1.9% have one here.
HCV NS3 hel inh = inhibitors of HCV NS3 helicase, primary screen, biochemical, Cy5 molecular beacon fluorescence | NS3 helicase DNA unwinding | actives 0.56% (n = 290,000) | AID 1800, 2009 | Hepatitis C virus NS3 helicase | inhibition, % at 10.9 µM;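 active means inhibition above the mean of all tested compounds plus 3 SD, set per campaign, cut at about 35% in these data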;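 further: 0% = DMSO wells and 100% = thioflavine S control wells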
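Material: hepatitis C virus NS3 helicase domain fragment enzyme; measured by: Cy5 fluorescence, 0 and 60 min reads; control set: DMSO and thioflavine S; incubation: 60 min unwinding reaction at 25 °C after ATP addition; read-out basis: % inhibition from 60/0 min fluorescence ratio, DMSO 0%, thioflavine S 100%; repeats: singlicate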
HIF activator = HIF pathway transcriptional activators, primary screen, cell-based, U2OS HRE-luciferase, luminescence; U2OS HRE-luciferase reporter; normalized: DMSO 0%, desferrioxamine 100%; actives 0.32% (n = 300,000); activation, % at 7.5 µM (by protocol); AID 1910, 2009;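 active means mean activation of at least 10% of the iron chelator positive control signal, with at least half of replicates also reaching 10%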
PP5 inh = PP5 phosphatase inhibitors, primary screen, biochemical, fluorescence. Serine/threonine-protein phosphatase 5 (Homo sapiens), P53041. purified PP5c, OMFP substrate fluorescence. inhibition, % at 6.7 µM. actives 0.18% (n = 320,000);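 active means inhibition above the campaign's mean inhibition across all tested compounds plus 3 SD, cut at about 9.5% in these data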;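 further: 0% = DMSO only and 100% = 100 µM cantharidin control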
Target sequence (P53041 whole entry, looked up): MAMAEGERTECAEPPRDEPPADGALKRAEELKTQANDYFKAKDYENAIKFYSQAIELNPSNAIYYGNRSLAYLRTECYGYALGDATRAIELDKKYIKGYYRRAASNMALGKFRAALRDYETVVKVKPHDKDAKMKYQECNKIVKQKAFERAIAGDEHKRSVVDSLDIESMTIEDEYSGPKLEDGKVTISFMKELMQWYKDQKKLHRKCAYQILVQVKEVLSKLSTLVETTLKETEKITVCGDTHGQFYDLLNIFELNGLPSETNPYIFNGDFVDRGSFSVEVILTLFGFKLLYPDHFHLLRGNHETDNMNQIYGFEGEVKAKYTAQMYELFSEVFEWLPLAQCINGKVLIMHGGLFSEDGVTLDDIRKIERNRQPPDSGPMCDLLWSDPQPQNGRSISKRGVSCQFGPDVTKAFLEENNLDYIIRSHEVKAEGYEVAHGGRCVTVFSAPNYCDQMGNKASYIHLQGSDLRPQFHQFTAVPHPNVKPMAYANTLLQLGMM
FID counter = compounds displacing fluorescent DNA intercalator, primary screen, artefact control for HCV NS3 helicase inhibitor project, biochemical, FID fluorescence. DNA fluorescent intercalator displacement. inhibition, % at 7.9 µM. actives 0.17% (n = 290,000). AID 1845, 2009; in the data active means inhibition above about 37%;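 further: 0% = vehicle and 100% = reference compound; higher means more ethidium bromide displaced from hairpin DNA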
PP1 counter = PP1-alpha phosphatase inhibitors, primary screen, counter-screen for PP5 inhibitor project, biochemical, fluorescence, OMFP substrate, single point. Serine/threonine-protein phosphatase PP1-alpha catalytic subunit (Homo sapiens), P62136. purified PP1alpha. inhibition, % at 6.7 µM. actives 0.9% (n = 320,000). AID 2235, 2010;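 active means inhibition above the mean inhibition of all tested compounds plus 3 SD, computed separately for each screening campaign, cut at about 15% in these data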
PP1 inh confirm = PP1 phosphatase inhibitors, confirmation, biochemical, fluorescence, OMFP substrate, triplicate; purified PP1alpha; inhibition, % at 6.7 µM; shares compounds with PP1 counter; AID 2358, 2010; actives 52% (n = 1,900);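 active means mean PP1 inhibition above a set limit taken from the earlier primary screen, cut at about 15% in these data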
PP5 inh counter = PP5 phosphatase inhibition by PP1 hits, confirmation, counter-screen for PP1 inhibitor project, biochemical, fluorescence, triplicate. shares compounds with PP1 counter. purified PP5c, OMFP fluorescence. inhibition, % at 6.7 µM. actives 4% (n = 1,900);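 active means mean PP5 inhibition over triplicate wells above about 9.5% taken from the earlier PP1 screen, limit read from the data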
* marks the source's active call; other numbers are inactive results; / = no result given.

SMILES | HCV NS3 hel inh | HIF activator | PP5 inh | FID counter | PP1 counter | PP1 inh confirm | PP5 inh counter
N#Cc1c(NC(=O)CSc2nnc(-c3ccccc3)o2)sc2c1CCCC2 | 26 | 1 | 0 | -5 | -2 | / | /
O=C(Nc1cccc([N+](=O)[O-])c1)c1cc2ccccc2cc1O | 10 | 4 | 1 | 12 | 23* | 19* | -1
O=C1N=C(N2CCC(Cc3ccccc3)CC2)S/C1=C/c1cn[nH]c1-c1ccccc1 | -13 | 0 | 3 | -4 | 21* | 9 | -5
Cc1ccc(-n2c(SCC(=O)Nc3ccc4c5c(cccc35)CC4)nc(O)c(C)c2=O)cc1 | 19 | 0 | 5 | -39 | 6 | / | /
O=C1c2cc(CO)cc(O)c2C(=O)c2c(O[C@@H]3OC(CO)[C@@H](O)[C@@H](O)[C@@H]3O)cccc21 (stereo not given in full) | / | 0 | 5 | / | 2 | / | /
CCCCCCN(C(=O)CCCCCN1C(=O)NC(c2ccc([N+](=O)[O-])cc2)C(C(=O)OCc2ccccc2)=C1C)C(C(=O)NCCCC)c1ccc(OCC(=O)OC)c(C(=O)OC)c1 (stereo not given) | / | 1 | 4 | / | 23* | 34* | 2
CNC(=O)c1ccc(NC(=O)CC2SC(N3CCCC3)=NC2=O)cc1 (stereo not given) | / | / | 4 | / | 0 | / | /
O=C1c2c(O)cccc2Cc2cccc(O)c21 | / | / | 2 | / | 35* | 29* | -3
COc1ccc(-n2nc(C(=O)O)cc2-c2ccccc2)cc1 | 8 | 1 | 0 | -18 | 26* | 24* | -5
O=C1/C(=C/c2cccs2)SC(=S)N1NS(=O)(=O)c1ccccc1 | 8 | 0 | 0 | -20 | 0 | / | /
Cc1ccc(N=Nc2ccc(O)c(P(=O)(c3ccccc3)c3ccccc3)c2)cc1 | -1 | 0 | 2 | -12 | 18* | 16* | -3
CCOC(=O)c1cc(-c2ccco2)nn1-c1ccc(C)cc1 | 9 | 0 | 2 | -16 | -2 | / | /
COc1cccc(-c2cc3nc(-c4ccccc4)cc(=O)n3[nH]2)c1 | 8 | 3 | 2 | -22 | 21* | 23* | 1
N=C1S/C(=C\c2ccccc2F)C(=O)N1c1ccc(F)cc1 | -1 | 0 | 4 | 1 | -1 | / | /
CCCCn1c(SCC(=O)NCc2ccco2)nc2c(sc3ccccc32)c1=O | 0 | 0 | -2 | -4 | 22* | 24* | -2
Cc1cc(C2=NNC(=NC3CC3)SC2)c(C)n1-c1c(C)n(C)n(-c2ccccc2)c1=O | -3 | -1 | 1 | -13 | 1 | / | /
O=C1CN(C(=O)CCCc2c[nH]c3ccccc23)c2ccccc2N1 | -2 | -2 | -7 | -17 | -7 | / | /
CCOc1ccc(N=Nc2ccc(O)c3ncccc23)cc1 | 29 | 3 | / | -13 | / | / | /
COc1ccc(-c2c(C(F)(F)F)[nH]n3c(=O)cc(-c4ccccc4)nc23)cc1 | -6 | -1 | 7 | -10 | 25* | 42* | 3
CSc1nc(NCCOCCO)c2sc3nc(-c4ccco4)c4c(c3c2n1)CCC4 | 30 | 0 | 1 | -28 | 45* | 25* | 0
Cc1ccc2c(c1)N(CC(=O)NCCc1ccccc1)C(=O)c1cccnc1O2 | 7 | 0 | 1 | -35 | -4 | / | /
CC1(c2ccc(Cl)cc2)NC(=O)N(CC(=O)Nc2ccc(N3CCCCC3)cc2)C1=O (stereo not given) | / | -5 | -2 | / | 39* | 4 | -2
O=C(Nc1ccc(N2CCCC2)cc1)c1cc2ccccc2o1 | -51 | -8 | 0 | 14 | 33* | -5 | 1
Cc1ccc(NC(=O)CN2C(=O)NC(Cc3c[nH]c4ccccc34)C2=O)cc1S(=O)(=O)N1CCCCC1 (stereo not given) | -15 | 0 | 5 | -24 | 3 | / | /
